Test results published in the EternaBench riboswitch data.

Test system: MS2 coat protein
Experiment: apparent Kd, MS2 coat protein; higher = weaker binding; RNA-MaP array
Outline: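 Designed RNAs were transcribed on an Illumina sequencing chip from sequenced DNA templates. They were incubated at room temperature with fluorescently labeled MS2 coat protein at 1.5 nM to 3 μM, for 0.8–1.5 h at the lowest to 10–20 min at the highest concentrations, in Tris-HCl pH 7.5 buffer with KCl, MgCl2, BSA, DTT, tRNA and Tween20, with or without input ligand. Apparent Kd is the median of per-cluster binding-curve fits. Designs measured on fewer than 10 clusters were excluded.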

[1] = designed as: OFF switch for flavin mononucleotide, no ligand
[2] = ligand present: flavin mononucleotide, designed as: OFF switch for flavin mononucleotide
[3] = designed as: ON switch for flavin mononucleotide, no ligand
[4] = ligand present: flavin mononucleotide, designed as: ON switch for flavin mononucleotide
[5] = designed as: ON switch for tryptophan, no ligand
[6] = ligand present: tryptophan, designed as: ON switch for tryptophan

Sequence	apparent Kd [1]	apparent Kd [2]	apparent Kd [3]	apparent Kd [4]	further results
CGCCACACAUGAUAAUCAUAACAUGAGGAUCACCCAUGUCAUAGAAGGUGCAUAUUUUAGAAUCGCAAGGAUAUAUGGACAAUU	16.2 nM	18.7 nM			
CCUCACGGACUCUCCACAUGAGGAUCACCCAUGUAAGCCGCGAAGGAUAUGAACGUCUCUCCGGGUCAGAAGGUCGCCGGUCCU	8.78 nM	9.71 nM			
UAAACAUGAGGAUCACCCAUGUAUUGGAGUAACCGCAAGAGGAGAAGGACCGGAGUGAGAUUAUGGUAGGAUAUCCCAACUACA			17.6 nM	12.1 nM	
AAGGGCGCAGUAGGAUAUCAAUGUUUGACGGCGUGAGAAGGACUGCCCUAUUUUCAGACAUGAGGAUCACCCAUGUGCGUAAGA			9.4 nM	6.41 nM	
GAAUAGGAUCAGAAGGAGCUCCAACGGUGACAUGAGGAUCACCCAUGUACUAAACUACAGAAAAGCUAGGAUAUGAAUAAUAGG			27.7 nM	25.4 nM	
UGGCGCUGUGCAGGAUAUAUCAAUUAGAACAGGGCGCAGGGUAGAAACAUGAGGAUCACCCAUGUAUAGAAGGGCACAGUAGGU	53.1 nM	49.7 nM			
GUGCACCGUGAGAAGGCAUAGCACGUGUCGCUGACAUGAGGAUCACCCAUGUGUUGUAAAGUGCAUGAGGAUAUCAGCCAUAGG			42.3 nM	10.4 nM	
UGGGAACAUGAGGAUCACCCAUGUGAGGAUAUCCACCGAUUUCACACGAUAGGCACAAGGAGAAGGCACACCUA	33.9 nM	36.2 nM			
CCUAACUGAGGAUAUGACAACUGGCACAUGAGGAUCACCCAUGUAGACUCAUUCGAGUUAUCAGAAGGCAGAAUAU	10.7 nM	18.8 nM			
UUACAAAACCAGAAGGUCUAAAAGAUUAAAUGAGAAGGAUAUGGCUAAACAUGAGGAUCACCCAUGUAGAAAACGAUACGUGAU			37.8 nM	29.9 nM	
UGAUUGAGCGGAGGAUAUCUUAAUGAGCACGUAAGAGAAGGCCGGUGGCUCCUAUAUGCAGCGCACAUGAGGAUCACCCAUGUC	170 nM	91.6 nM			
GUAUGGGCGUAACAUGAGGAUCACCCAUGUCCGAAUGCGAUGAGAAGGCCACAUAGUUGGCUGAUGGAGGAUAUCAAAGUAUAU	97.9 nM	70.8 nM			
GGUUUGAACAAGAAGGUGAGUCACGAGACCCUGGGAUCUCGGGACAUGAGGAUCACCCAUGUCGUCAAGGAUAUUGUGGUGUUU			769 nM	191 nM	
AGAAAACAUGAGGAUCACCCAUGUAAGGAUAUACAAACUCCAGAAAUAAAAGGAUUAAGAAGAAGGUACAUAAA	10.9 nM	9.2 nM			
AAUUCAAGGGUUAGGAUAUUCAAUAUAAAAUACUAGAAGAAGGAACAUGAGGAUCACCCAUGUUAUAGUGAUCU	27.1 nM	32.1 nM			
GUCGCGUAGCAAGGAUAUGCAAAGAGGAAAACUGCAGAAGGUGCCAUUAAAGGACAUGAGGAUCACCCAUGUGCAUUAUCCACA			53.4 nM	30.9 nM	
UGUACAACAUGAGGAUCACCCAUGUGGCACCUCUGUCGAUUCGAGGAUAUCAGGUAAAGUGGCUGUGAGAAGGCGAAAGUUCCG	65 nM	50.3 nM			
UGUAUGUUAGGAUAUAGUGUGACACUGUAAUUGCUCGGCACCUAGAAGGAACAUGAGGAUCACCCAUGUGGUGG	337 nM	244 nM			
AAACAUGAGGAUCACCCAUGUCGUCCAAUGUAGGCCUAUUGCGAGGAUAUCAUGUCCCAACUACGUGAGAAGGCGCGACUACCA	15.2 nM	12.5 nM			
AAUACAUGAGGAUCACCCAUGUUGACAUCAUGAGCCAACCUUAGAAGGACUUUAAUGACGCUCGAGUAGGAUAUAAGGCAAGUU			13.7 nM	12 nM	
AUCGAUUUUAUAGGAUAUCGCACAUGAGGAUCACCCAUGUGCCCGACAGACUUAAAGCUCAAUCGCGAGAAGGAUAGAACAGGG	8.63 nM	8.02 nM			
UCUCUCGAUGUGCAUUGACAUGAGGAUCACCCAUGUACUGCCUAGGAUAUAACUGGCCCGAUCAGUUAGAAGGAGGGAGAAUAG	6.67 nM	6.51 nM			
GUCGAUUUUAAAUUGACAUGAGGAUCACCCAUGUCUUUAAUCAGAAGGCGGACAACAUUAUGUGCCGAGGAUAUGAUUGGAUCC			14.2 nM	11.3 nM	
CAAGGGAAAGUCAGGAUAUGCACAACCGACCGUUUGCAGAAGGGACAUGAGGAUCACCCAUGUGUGGAACUGUU	9.02 nM	21.4 nM			

Sequence	apparent Kd [1]	apparent Kd [2]	apparent Kd [3]	apparent Kd [4]	further results
GAUCUGGCGGUGAGGAUAUAUAUCAAAUGCAAGGCAUAGAAGGCACAUGAGGAUCACCCAUGUCUGCACCAGGG	14 nM	15.6 nM			
AGUUGUGGAAAGAAGGCGUGACGAGGUAAAUAUCCAACAUGAGGAUCACCCAUGUUUCUUGCCUACGAGGAUAUUUGUGCUAUC			14 nM	12.2 nM	
CACAUUCCUUAGAAGGCUACGAAUUUAGCGCGUAGAGGAUAUAAGGGAUACAUGAGGAUCACCCAUGUGAUAUAUCUUCUGAAA	20.8 nM	24.1 nM			
CUUUAUACAUGAGGAUAUUGGAAAACCGGCGUACAAGAAGGCAUGACAUGAGGAUCACCCAUGUAAAGAUAAAGACAAAGCUAA			22.7 nM	10.3 nM	
GCAACCCUGCAGAAGGGCGGGUGUACAUGAGGAUCACCCAUGUUAUCAGCAAAGUAGCUGGAUACGCAGGAUAUGCAGUCGAGU			164 nM	29.6 nM	
GUUAUAAUUACCAAGGAUAUCACAAGGCUUACAUGAGGAUCACCCAUGUUAAUACUCACAGACCGUGAGAAGGUGGCAAGAUCGAU			21.4 nM	16 nM	
CGCCUACAUGAGGAUCACCCAUGUGAUGUUACGGUAGGAUAUAGAGCUGAGCCACUCUGCCUAGAAGGACCUAUAC			68.8 nM	37.3 nM	
AUUAGCAAGUCAUAGGAUAUGAAGCCACUUACAUGAGGAUCACCCAUGUAAUUCCGGGUCCCGCCUCAGAAGGAUGACGUAAUAGG			17.1 nM	7.12 nM	
UGUCCGUGAUCGGCCGCCACUCAACAAACCUGUGGAAACUGACAUGAGGAUCACCCAUGUUCUUGGAGGACCGGGAUUGCUUCGA					apparent Kd [5]: 14.6 nM; apparent Kd [6]: 17.3 nM
UCAUGGUCUGGAGAGAGAAUUACAUGAGGAUCACCCAUGUGCAGAAGGAGUUAUCGCACAACAAACUAGGAUAUGCCAAGAAUU			98.1 nM	152 nM	
GUUUACAAUGUCAGGAUAUCACAGCGUACAAAUGUUGAGAAGGGACAUGAGGAUCACCCAUGUACACACCUCUU	8.04 nM	9.29 nM			
GUAACACUGUCAUCGCCGACAUGAGGAUCACCCAUGUGUAAGAGAAGGACCGAGACCGGGAAAUGGUAGGAUAUCUGUGGGUAG	45.1 nM	84.5 nM			
UCUAACAUGAGGAUCACCCAUGUGGGUUAUCGAGGACCGGUACGGCCGCCACUCGACCAGUAUAACUGGCUAGAACGUAUUUGAU					apparent Kd [5]: 34 nM; apparent Kd [6]: 26.6 nM
AUUAACUCAGCAGGAUAUCUCAGCGGACGUUGCAGAGAAGGGCUAUGCCUAUGUAGGCAACUCACAUGAGGAUCACCCAUGUAA			38.8 nM	19.1 nM	
GAAACAUUAGAAGGAUAUGAUACGAACACCGGGUACAUGAGGAUCACCCAUGUUCAGAAAUAAUAUCAGAAGGUCAGCAACAAA			985 nM	418 nM	
UAACGUACAAAAGGAUAUGCCAAUAGAAAGAUCUUACAAUAAACACAUGAGGAUCACCCAUGUAAGCAGAAGGUUUGGAAACAA	12.4 nM	10.2 nM			
CGUAUGUGAGGAUAUCCGAAACUAUUUACCAAAUUAUAAGUGGAGAAGGCACAUGAGGAUCACCCAUGUGAUGG	11.5 nM	24.6 nM			
ACACAUGAGGAUCACCCAUGUCGACGUUAGGCUCGUCGCGGCAGAAGGUGUGGCAUGGACACCCACAAGGAUAUGCAUGGGACU			174 nM	119 nM	
AGUCCCAGGGAGAAGGACAUGAUCACAUGAGGAUCACCCAUGUGAGCCAUUUUAUGUAGGGACGUGUAGGAUAUCCGGACAUGG	6.27 nM	6.11 nM			
GCAUUAGAGGACACAUGAGGAUCACCCAUGUGCAUCAUCAGAUAGGAUAUCUUAACAGAAAUUUGAGAGAAGGAUCGUGUUCGG	7.84 nM	7.53 nM			
CAGUGAGCCAAGAAGGUUGCUGACGAUAGUGGCAAAGGAUAUUGAGGGCGCAAUCAUUUACAUGAGGAUCACCCAUGUUCUUAC			35.4 nM	17.5 nM	
GAAGAAAAGUGAGGAUAUGGCAACCAGAUGACGCAAACAAUAAAACAUGAGGAUCACCCAUGUACCCAGAAGGCACCAAACAAA			15.2 nM	9.48 nM	
GGACAUGAGGAUCACCCAUGUAGUGGAGGGCUCAGGCUCGCAAGAAGGUUAAGAAUAUAGUCAAUAAAGGAUAUUGAGGGCCGA	21.7 nM	19.2 nM			
CCUGAGGUUAUAGGAUAUAGGCUAGAGAGGUACGAUUCUUUAUGAACAUGAGGAUCACCCAUGUCCUAGAAGGAUACUUAGUAG			58.1 nM	112 nM	
